For one experiment, the species on record is Homo sapiens. The experiment is described as follows: Selectivity ratio of Ki for human MT2 receptor to Ki for human MT1 receptor.
For experiment [1], the target named is T1, Melatonin receptor type 1A (Homo sapiens, UniProt P48039). The experiment is described as follows: Displacement of 2-[125I]iodomelatonin from human MT1 receptor expressed in CHO cells. The class given is cell-based. Put shortly:
(§1)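 Membranes from CHO cells stably expressing human MT1 or MT2, grown in DMEM with 10% fetal calf serum, homogenized in Tris/EDTA and pelleted at 95,000g. Incubated with 20 pM 2-[125I]-iodomelatonin and test drug in 50 mM Tris/HCl pH 7.4, 5 mM MgCl2, 120 min at 37 °C. Stopped by filtration onto PEI-soaked GF/B filters. Ki = IC50/(1+[L]/KD) from seven-concentration curves.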

Experiment [2] deals with T2, Melatonin receptor type 1B (Homo sapiens, UniProt P49286).
T2 sequence (P49286 whole entry): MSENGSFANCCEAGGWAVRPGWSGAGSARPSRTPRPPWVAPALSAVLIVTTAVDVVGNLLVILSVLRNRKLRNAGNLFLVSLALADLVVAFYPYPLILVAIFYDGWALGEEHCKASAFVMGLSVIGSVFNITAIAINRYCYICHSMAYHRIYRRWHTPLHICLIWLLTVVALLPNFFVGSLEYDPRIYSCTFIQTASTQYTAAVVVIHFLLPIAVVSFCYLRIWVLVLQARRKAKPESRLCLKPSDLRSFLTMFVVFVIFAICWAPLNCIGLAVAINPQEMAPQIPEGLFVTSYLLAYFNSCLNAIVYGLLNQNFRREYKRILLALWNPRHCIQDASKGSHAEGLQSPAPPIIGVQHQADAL
The experiment can be described thus: Displacement of 2-[125I]iodomelatonin from human MT2 receptor expressed in CHO cells. Format: cell-based. The essentials:
as §1

The target of experiment [3] is T1, Melatonin receptor type 1A. The experiment is described as follows: Agonist activity at human MT1 receptor expressed in CHO cells by [35S]GTPgamma binding assay. Format: functional, cell-based.
Experiment [4] concerns the target T2, Melatonin receptor type 1B. The experiment is described as follows: Agonist activity at human MT2 receptor expressed in CHO cells by [35S]GTPgamma binding assay. The class given is functional, cell-based.

T1 sequence (P48039 whole entry): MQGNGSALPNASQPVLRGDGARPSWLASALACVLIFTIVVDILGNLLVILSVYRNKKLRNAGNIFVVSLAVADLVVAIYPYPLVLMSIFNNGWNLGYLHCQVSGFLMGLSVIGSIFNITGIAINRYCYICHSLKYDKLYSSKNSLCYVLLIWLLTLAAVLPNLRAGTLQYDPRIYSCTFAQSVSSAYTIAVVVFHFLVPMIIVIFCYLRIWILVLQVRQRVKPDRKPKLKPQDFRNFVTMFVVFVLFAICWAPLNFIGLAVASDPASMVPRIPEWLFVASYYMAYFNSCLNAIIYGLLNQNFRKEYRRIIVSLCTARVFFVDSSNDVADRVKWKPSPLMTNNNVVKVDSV

Regarding `O=C(NCCCc1ccc2nc(CCCCc3ccccc3)oc2c1)C1CC1`, in the experiment filed under Homo sapiens, the Ratio Ki was 35.

For the compound `CC(=O)NCCc1cccc2ccc(OCCCCOc3ccc(-c4ccc(CO)cc4)cc3)cc12`, the values for the Ki in experiment [1] and in experiment [2] were 0.09 nM and 6.53 nM, respectively. The Ratio Ki in the experiment filed under Homo sapiens was determined as 72. Further, the concentration for a half-maximal effect (EC50) is 2.37 nM in experiment [3] and 26 nM in experiment [4].

Take `CC(=O)NCCc1cccc2ccc(OCCCCOc3ccc4cccc(CCNC(C)=O)c4c3)cc12`: in the experiment filed under Homo sapiens, the Ratio Ki came to 120. Also, the EC50 in experiment [3] amounted to 73 nM; in experiment [4] it was 405 nM.

Regarding `COC(=O)C(C)c1ccc2cc(OCCCCOc3ccc4cccc(CCNC(C)=O)c4c3)ccc2c1` (centres undefined), the figures for the inhibitory constant (Ki) in experiment [1] and in experiment [2] were 0.37 nM and 4.22 nM, respectively. The Ratio Ki in the experiment listed under Homo sapiens was found to be 11. The concentration for a half-maximal effect (EC50) in experiment [3] was found to be 21.7 nM; in experiment [4] it was 88 nM.

For `O=C(NCCc1cccc2ccc(OCCCCOc3ccc4cccc(CCNC(=O)C5CC5)c4c3)cc12)C1CC1`, the Ki in experiment [1] stood at 1.01 nM; in experiment [2], 13.6 nM. Besides, the Ratio Ki in the experiment listed under Homo sapiens was 13. This compound returned an EC50 in experiment [4] of 134 nM.

Turning to `CC(=O)NCCc1cccc2ccc(OCCCCOc3ccc4cccc(CCNC(=O)c5ccco5)c4c3)cc12`, the values for the inhibition constant (Ki) in experiment [1] and in experiment [2] were 0.64 nM and 11.8 nM, respectively. The Ratio Ki in the experiment listed under Homo sapiens was determined as 18. In experiment [3], this compound showed a 50% effective concentration (EC50) of 11.2 nM.

`CC(=O)NCCc1cccc2ccc(OCCCCOc3ccc(-c4ccc(C(=O)O)cc4)cc3)cc12`: the inhibition constant (Ki) in experiment [1] stood at 0.55 nM; in experiment [2], 51.3 nM. Further, the Ratio Ki in the experiment listed under Homo sapiens came out at 93. Moreover, the midpoint of the response in experiment [3], the EC50, lay at 26.1 nM.

`CC(=O)NCCc1cccc2ccc(OCCCCOc3ccc4cc(C(C)C(=O)O)ccc4c3)cc12` (centres undefined): the Ki is 1.51 nM in experiment [1] and 59.1 nM in experiment [2]. Also, the Ratio Ki in the experiment listed under Homo sapiens was determined as 39. Also, the EC50 in experiment [3] is 22 nM; in experiment [4], 161 nM.

For the compound `CC(=O)NCCc1cccc2ccc(OCCCCOc3ccc4cccc(CCNC(=O)C5CC5)c4c3)cc12`, the Ki in experiment [1] stood at 1.07 nM; in experiment [2] it was 11.1 nM. The Ratio Ki in the experiment filed under Homo sapiens worked out at 10. The same compound had a 50% effective concentration (EC50) in experiment [3] of 9.1 nM.

Turning to `C=CCC(=O)NCCc1cccc2ccc(OCCCCOc3ccc4cccc(CCNC(C)=O)c4c3)cc12`, the Ki came to 0.79 nM in experiment [1] and 8.45 nM in experiment [2]. The Ratio Ki in the experiment filed under Homo sapiens stood at 11. In experiment [3], the EC50 came out at 12 nM.

Consider `C=CCC(=O)NCCc1cccc2ccc(OCCCCOc3ccc4cccc(CCNC(=O)CC=C)c4c3)cc12`, for which the Ki in experiment [1] was found to be 0.92 nM; in experiment [2] it was 10.9 nM. For the same compound, in the experiment listed under Homo sapiens, the Ratio Ki was determined as 12. Also, the EC50 in experiment [3] was 16.1 nM; in experiment [4], 40.2 nM.

For the compound `CC(=O)NCCc1cccc2ccc(OCCCCOc3ccc4scc(CCNC(C)=O)c4c3)cc12`, the inhibition constant (Ki) in experiment [1] amounted to 3.47 nM; in experiment [2] it was 16.9 nM. The Ratio Ki in the experiment filed under Homo sapiens came to 5. Further, the EC50 in experiment [3] amounted to 1.94 nM; in experiment [4], 20.6 nM.

With `CC(=O)NCCc1cccc2ccc(OCCCCOc3ccc4occ(CCNC(C)=O)c4c3)cc12`, the Ki in experiment [1] is 1.38 nM; in experiment [2] it was 13.9 nM. Also, the Ratio Ki in the experiment filed under Homo sapiens came to 10. Also, in experiment [3], the response was half-maximal at 2.49 nM (EC50).

Turning to `CC(=O)NCCc1cccc2ccc(OCCCCOc3ccc4[nH]cc(CCNC(C)=O)c4c3)cc12`, the Ki came to 4.04 nM in experiment [1] and 84.3 nM in experiment [2]. In addition, the Ratio Ki in the experiment listed under Homo sapiens was determined as 21. Besides, the EC50 in experiment [3] is 2.38 nM.

In the case of `CC(=O)NCCc1cccc2ccc(OCCCCOc3ccc4c(c3)C(CCNC(C)=O)CCC4)cc12` (centres undefined), the Ki in experiment [1] is 0.26 nM; in experiment [2], 6.79 nM. Moreover, the Ratio Ki in the experiment filed under Homo sapiens was found to be 26. This compound came in with a 50% effective concentration (EC50) in experiment [3] of 7.75 nM.

On to `COC(=O)Cc1cccc2ccc(OCCCCOc3ccc4cccc(CCNC(C)=O)c4c3)cc12`, for which the Ki in experiment [1] amounted to 0.07 nM; in experiment [2] it was 1.84 nM. Moreover, the Ratio Ki in the experiment filed under Homo sapiens came to 26. In experiment [3], this compound came in with a 50% effective concentration (EC50) of 2.89 nM.

Turning to `CC(=O)NCCc1cccc2ccc(OCCCCOc3ccc4cccc(CC(=O)O)c4c3)cc12`, the figures for the Ki in experiment [1] and in experiment [2] were 9.1 nM and 45.8 nM, respectively. In addition, in the experiment filed under Homo sapiens, the Ratio Ki was determined as 5. The compound also showed an EC50 in experiment [3] of 3.14 nM.

Take `COC(=O)c1ccc(-c2ccc(OCCCCOc3ccc4cccc(CCNC(C)=O)c4c3)cc2)cc1`: the Ki turned out to be 2.37 nM in experiment [1] and 19.1 nM in experiment [2]. In addition, the Ratio Ki in the experiment filed under Homo sapiens is 8. The compound further came in with an EC50 in experiment [3] of 46.2 nM.

`CC(=O)NCCc1cccc2ccc(-c3ccc4cccc(CCNC(C)=O)c4c3)cc12`: the Ratio Ki in the experiment filed under Homo sapiens was found to be 70.

The values are drawn from ChEMBL document CHEMBL1157828, “Design, synthesis and pharmacological evaluation of novel naphthalenic derivatives as selective MT(1) melatoninergic ligands” (Bioorg Med Chem, 2010).
